In ChEMBL document CHEMBL1124986, “Imidazodiazepinediones: a new class of adenosine receptor antagonists” (J Med Chem, 1990):
One block for each compound: values may come before it.

What was measured:
Adenosine receptor A1 = molecular target: T1, Adenosine receptor A1 (Rattus norvegicus, UniProt P25099); assay: Binding affinity for Adenosine A1 receptor from rat brain using [3H]-PIA as radioligand
T1 sequence (P25099 whole entry): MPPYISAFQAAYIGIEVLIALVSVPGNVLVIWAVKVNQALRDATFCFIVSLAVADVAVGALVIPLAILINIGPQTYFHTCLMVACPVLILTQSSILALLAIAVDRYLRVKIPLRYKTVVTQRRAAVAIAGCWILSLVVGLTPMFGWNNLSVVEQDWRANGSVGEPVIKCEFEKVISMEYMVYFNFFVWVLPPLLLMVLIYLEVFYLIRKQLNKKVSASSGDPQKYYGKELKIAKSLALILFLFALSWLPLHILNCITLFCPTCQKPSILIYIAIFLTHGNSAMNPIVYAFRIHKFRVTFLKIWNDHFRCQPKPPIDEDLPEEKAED
Summary of the method: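 Rat cerebral cortex membranes incubated with 1 nM [³H]PIA at 37 °C. Means ± SEM, n = 3-5. Where inhibition was incomplete, percent inhibition at the highest concentration tested is reported.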

Adenosine A2 receptor [1] = molecular target: T2, Adenosine A2 receptor (Rattus norvegicus, UniProt P29276+P30543); assay: Antagonism of N-ethylcarboxamido adenosine-stimulated adenylate cyclase associated with stimulation of Adenosine A2 receptor of rat PC12 membranes; format: functional, cell membranes, Membrane; settings: pc-12
[2] = molecular target: Adenosine A2 receptor (Rattus norvegicus) (UniProt P29276+P30543); assay: Inhibition of [3H]NECA binding to Adenosine A2 receptor in rat striatal membrane; format: cell membranes; design: concentration or dose not given beside the values; settings: Striatum, concentration not given here
Summary of the method: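 Rat striatal membranes with 4 nM [³H]NECA; 50 nM N⁶-cyclopentyladenosine present to block A1 sites. IC50 converted to Ki by Cheng-Prusoff using KD 8.5 nM for [³H]NECA at A2 receptors. Means ± SEM, n = 3. Where inhibition was incomplete, percent inhibition at the highest concentration tested is reported.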

Adenosine A2 receptor [3] = molecular target: T2, Adenosine A2 receptor; assay: Binding affinity for Adenosine A2 receptor from rat striatum using [3H]NECA as radioligand; format: protein assay
[4] = molecular target: T3, Adenosine receptor A1 (Rattus norvegicus) (UniProt P25099); assay: Inhibition of [3H]PIA binding to Adenosine A1 receptor in rat cerebral cortical membrane; format: cell membranes; design: concentration or dose not given beside the values; settings: concentration not given here
T3 sequence (whole entry): T1 sequence (P25099 whole entry)
Summary of the method: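 Rat cerebral cortex membranes incubated with 1 nM [³H]PIA at 37 °C. […] Means ± SEM, n = 3-5. Where inhibition was incomplete, percent inhibition at the highest concentration tested is reported.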

Structure (SMILES): CC(C)Cn1c(=O)n(C)c(=O)c2c1ncn2Cc1ccccc1
Ki (Adenosine receptor A1): 6.9 µM
Ki (Adenosine A2 receptor [1]): 7.5 µM
Ki (Adenosine A2 receptor [3]): 32 µM

Structure (SMILES): Cn1cnc2c1c(=O)[nH]c(=O)n2C [THEOBROMINE]
Ki (Adenosine receptor A1): 105 µM
Ki (Adenosine A2 receptor [1]): 250 µM
inhibition [2]: 40%
Ki (Adenosine A2 receptor [3]): > 250 µM

Structure (SMILES): CN1CC(=O)N(C)c2ncn(Cc3ccccc3)c2C1=O
Ki (Adenosine receptor A1): 30 µM
Ki (Adenosine A2 receptor [1]): 120 µM
inhibition [2]: 30%
Ki (Adenosine A2 receptor [3]): > 250 µM

Structure (SMILES): CCCn1c(=O)c2c(ncn2Cc2ccccc2)n(CCC)c1=O
Ki (Adenosine A2 receptor [1]): 0.88 µM
Ki (Adenosine A2 receptor [3]): 3.8 µM

Structure (SMILES): Cn1c(=O)c2c(ncn2Cc2ccccc2)n(C)c1=O
Ki (Adenosine A2 receptor [1]): 5.6 µM
Ki (Adenosine A2 receptor [3]): 46 µM

Structure (SMILES): CC(C)CN1C(=O)CN(C)C(=O)c2c1ncn2Cc1ccccc1
Ki (Adenosine receptor A1): 11.3 µM
Ki (Adenosine A2 receptor [1]): 116 µM
Ki (Adenosine A2 receptor [3]): 140 µM

Structure (SMILES): CN1CC(=O)N(C)c2[nH]cnc2C1=O
Ki (Adenosine A2 receptor [1]): > 300 µM
inhibition [2]: 9%
inhibition [4]: 30%
Ki (Adenosine A2 receptor [3]): >> 250 uM

Structure (SMILES): CC(C)CN1C(=O)CN(C)C(=O)c2[nH]cnc21
Ki (Adenosine receptor A1): 104 µM
Ki (Adenosine A2 receptor [1]): > 300 µM
inhibition [2]: 15%
Ki (Adenosine A2 receptor [3]): >> 250 uM

Structure (SMILES): CN1CC(=O)N(C)c2nc[nH]c2C1=O
Ki (Adenosine receptor A1): > 250 µM

Structure (SMILES): CC(C)Cn1c(=O)n(C)c(=O)c2nc[nH]c21 [ISOBUTYLMETHYLXANTHINE]
Ki (Adenosine receptor A1): 6.7 µM
Ki (Adenosine A2 receptor [1]): 6.3 µM
Ki (Adenosine A2 receptor [3]): 9.1 µM

The next lines start with the values.

Ki (Adenosine receptor A1): 236 µM
Ki (Adenosine A2 receptor [1]): > 300 µM
inhibition [2]: 11%
Ki (Adenosine A2 receptor [3]): >> 250 uM
Structure (SMILES): CCCN1C(=O)CNC(=O)c2[nH]cnc21

Ki (Adenosine receptor A1): 11 µM
Ki (Adenosine A2 receptor [1]): 47 µM
Ki (Adenosine A2 receptor [3]): 52 µM
Structure (SMILES): CCCN1CC(=O)N(CCC)c2ncn(Cc3ccccc3)c2C1=O

Ki (Adenosine receptor A1): 16 µM
Ki (Adenosine A2 receptor [1]): 76 µM
Ki (Adenosine A2 receptor [3]): 81 µM
Structure (SMILES): CCN1CC(=O)N(CC)c2ncn(Cc3ccccc3)c2C1=O

Ki (Adenosine receptor A1): 32 µM
Ki (Adenosine A2 receptor [1]): 163 µM
Ki (Adenosine A2 receptor [3]): 151 µM
Structure (SMILES): CCCN1C(=O)CNC(=O)c2c1ncn2Cc1ccccc1

Ki (Adenosine A2 receptor [1]): > 300 µM
inhibition [2]: 20%
inhibition [4]: 40%
Ki (Adenosine A2 receptor [3]): > 250 µM
Structure (SMILES): CCN1CC(=O)N(CC)c2[nH]cnc2C1=O

Ki (Adenosine receptor A1): > 250 µM
Ki (Adenosine A2 receptor [1]): 260 µM
inhibition [2]: 17%
inhibition [4]: 40%
Ki (Adenosine A2 receptor [3]): > 250 µM
Structure (SMILES): CCN1CC(=O)N(CC)c2ncn(C)c2C1=O

Ki (Adenosine receptor A1): > 250 µM
Ki (Adenosine A2 receptor [1]): > 300 µM
inhibition [2]: 9%
inhibition [4]: 10%
Ki (Adenosine A2 receptor [3]): >> 250 uM
Structure (SMILES): CN1CC(=O)N(C)c2ncn(C)c2C1=O

Ki (Adenosine receptor A1): > 250 µM
Ki (Adenosine A2 receptor [1]): > 300 µM
inhibition [2]: 11%
inhibition [4]: 10%
Ki (Adenosine A2 receptor [3]): >> 250 uM
Structure (SMILES): CN1C(=O)CNC(=O)c2c1ncn2C

Ki (Adenosine receptor A1): > 250 µM
Ki (Adenosine A2 receptor [1]): 170 µM
inhibition [2]: 23%
inhibition [4]: 40%
Ki (Adenosine A2 receptor [3]): > 250 µM
Structure (SMILES): CCCN1CC(=O)N(CCC)c2ncn(C)c2C1=O

Ki (Adenosine receptor A1): > 250 µM
Structure (SMILES): CCN1CC(=O)N(CC)c2nc[nH]c2C1=O
